Measured values reported in article PMC5091360 (Science Advances, 2016).
Ends that are not written are not given here.

Assays:
[1] = tested on: FGF receptors; details: cited from earlier work
[2] = tested on: ERK1/2 pathway in lymphatic endothelial cells (LECs); assay: ERK1/2 phosphorylation in lymphatic endothelial cells; format: cell-based, human; details: growth factor 100 ng/ml, 10 min, 37°C, 1% DMSO, heparin 10 U/ml
In short: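 Human dermal lymphatic microvascular endothelial cells were cultured overnight in EBM2 with 2% FBS, then starved 18 h in EBM2 with 0.2% BSA. They were stimulated with VEGF-A, VEGF-C or FGF-1, with or without test peptide or scrambled peptide (30 μg/ml). Lysates were immunoblotted for total and phospho-ERK1/2 using infrared-dye secondaries, and the phospho/total intensity ratio was taken. Two experiments were run; ANOVA with Tukey.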

[3] = target: T1, VEGFR-3 (Mus musculus, UniProt P35917); assay: competition assay, binding of phage PCAIWF to immobilized VEGFR-3
T1 sequence (P35917 25-770): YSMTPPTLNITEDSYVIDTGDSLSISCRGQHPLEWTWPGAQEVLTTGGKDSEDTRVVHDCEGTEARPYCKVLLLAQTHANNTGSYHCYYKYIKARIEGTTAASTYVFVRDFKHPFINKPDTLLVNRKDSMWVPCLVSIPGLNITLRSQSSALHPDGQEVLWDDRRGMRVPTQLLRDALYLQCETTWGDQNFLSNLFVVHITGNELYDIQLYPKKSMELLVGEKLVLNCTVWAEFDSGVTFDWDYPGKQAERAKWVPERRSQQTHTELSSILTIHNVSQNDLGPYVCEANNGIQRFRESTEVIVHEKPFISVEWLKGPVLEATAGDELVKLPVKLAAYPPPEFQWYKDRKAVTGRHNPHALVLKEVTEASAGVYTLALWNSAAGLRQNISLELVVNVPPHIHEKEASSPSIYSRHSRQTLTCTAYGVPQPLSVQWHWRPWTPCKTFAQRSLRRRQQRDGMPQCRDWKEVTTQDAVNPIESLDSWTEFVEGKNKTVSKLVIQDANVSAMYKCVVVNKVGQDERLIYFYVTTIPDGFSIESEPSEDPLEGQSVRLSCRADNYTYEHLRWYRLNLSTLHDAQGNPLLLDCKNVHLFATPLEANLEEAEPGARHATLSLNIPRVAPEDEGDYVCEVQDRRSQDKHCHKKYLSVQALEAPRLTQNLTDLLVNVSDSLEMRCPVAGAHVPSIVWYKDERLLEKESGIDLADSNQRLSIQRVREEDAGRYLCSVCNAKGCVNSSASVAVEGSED

[4] = tested on: human VEGFR-3; assay: phage binding assay, immobilized human VEGFR-3; details: 10^8 TU in 50 μl PBS, 2 hours, room temperature; control insertless phage Fd; colony count or phage-FLISA; triplicate plating
[5] = tested on: mouse VEGFR-3; assay: phage binding assay, immobilized mouse VEGFR-3; details: 10^8 TU in 50 μl PBS, 2 hours, room temperature; control insertless phage Fd; colony count or phage-FLISA; triplicate plating
[6] = target: T2, recombinant IgD2 domain of human VEGFR-3 (human, UniProt P35916 136-229); assay: ELISA
T2 sequence: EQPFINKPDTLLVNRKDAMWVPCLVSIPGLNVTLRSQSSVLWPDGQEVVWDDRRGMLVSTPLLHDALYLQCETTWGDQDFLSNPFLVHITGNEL

[7] = target: T3, recombinant IgD2-3 domains of human VEGFR-3 (human, UniProt P35916 136-332); assay: ELISA
T3 sequence: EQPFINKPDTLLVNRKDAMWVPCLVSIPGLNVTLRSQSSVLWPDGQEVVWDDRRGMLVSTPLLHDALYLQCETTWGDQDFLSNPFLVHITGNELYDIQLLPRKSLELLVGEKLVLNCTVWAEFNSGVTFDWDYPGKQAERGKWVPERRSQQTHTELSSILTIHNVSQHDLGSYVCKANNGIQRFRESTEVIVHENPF

[8] = target: T4, human VEGFR-3 extracellular domain (Fc fusion) (human, UniProt P35916 25-775); assay: ELISA
T4 sequence: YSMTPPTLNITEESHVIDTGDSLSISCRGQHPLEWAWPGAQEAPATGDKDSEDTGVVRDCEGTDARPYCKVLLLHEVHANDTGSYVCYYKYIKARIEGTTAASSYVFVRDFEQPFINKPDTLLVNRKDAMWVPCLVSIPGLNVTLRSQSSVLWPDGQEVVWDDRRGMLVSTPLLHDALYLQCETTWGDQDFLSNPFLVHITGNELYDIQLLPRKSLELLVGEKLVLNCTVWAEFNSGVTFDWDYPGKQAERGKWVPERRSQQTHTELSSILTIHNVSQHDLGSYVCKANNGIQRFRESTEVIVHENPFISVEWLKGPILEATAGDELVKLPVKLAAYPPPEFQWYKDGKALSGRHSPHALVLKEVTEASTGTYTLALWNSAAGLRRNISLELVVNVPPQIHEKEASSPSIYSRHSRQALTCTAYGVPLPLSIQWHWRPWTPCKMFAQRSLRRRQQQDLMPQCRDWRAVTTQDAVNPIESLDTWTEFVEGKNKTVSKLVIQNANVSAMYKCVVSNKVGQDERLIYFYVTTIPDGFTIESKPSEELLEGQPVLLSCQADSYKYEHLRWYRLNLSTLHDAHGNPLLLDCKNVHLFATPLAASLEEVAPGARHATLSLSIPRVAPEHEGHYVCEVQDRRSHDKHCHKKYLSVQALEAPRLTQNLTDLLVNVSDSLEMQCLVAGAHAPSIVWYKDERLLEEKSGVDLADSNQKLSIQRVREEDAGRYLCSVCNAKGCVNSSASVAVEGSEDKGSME

[9] = tested on: human VEGFR-1; assay: FLISA binding assay, NRP-2 to VEGFR-1; details: rat NRP-2, FLISA
In short: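 Human VEGFR-1 extracellular domain coated at 200 ng per well in PBS overnight at 4°C, then blocked with Odyssey blocking buffer. Wells incubated with NRP-1 or NRP-2 in PBS with 10% (v/v) DMSO and 10% blocking buffer, with or without peptide (100 μg/ml). Bound NRP detected with goat anti-NRP-1 or anti-NRP-2 serum (1:100), then IRDye 680LT anti-goat, by infrared scanning. Duplicate wells; ANOVA with Tukey.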

[10] = target: T5, recombinant mouse VEGFR-3/Fc (mouse, UniProt P35917 25-770); assay: phage binding assay
T5 sequence: T1 sequence (P35917 25-770)

[11] = target: T4, human VEGFR-3 extracellular domain (Fc …); assay: phage binding assay
[12] = target: human VEGFR-1 extracellular domain (Fc fusion) (human, UniProt P17948 27-758); assay: ELISA
[13] = target: human VEGFR-2 extracellular domain (Fc fusion) (human, UniProt P35968 20-764); assay: ELISA
Sequence of human VEGFR-2 extracellular domain (Fc fusion) (P35968 20-764): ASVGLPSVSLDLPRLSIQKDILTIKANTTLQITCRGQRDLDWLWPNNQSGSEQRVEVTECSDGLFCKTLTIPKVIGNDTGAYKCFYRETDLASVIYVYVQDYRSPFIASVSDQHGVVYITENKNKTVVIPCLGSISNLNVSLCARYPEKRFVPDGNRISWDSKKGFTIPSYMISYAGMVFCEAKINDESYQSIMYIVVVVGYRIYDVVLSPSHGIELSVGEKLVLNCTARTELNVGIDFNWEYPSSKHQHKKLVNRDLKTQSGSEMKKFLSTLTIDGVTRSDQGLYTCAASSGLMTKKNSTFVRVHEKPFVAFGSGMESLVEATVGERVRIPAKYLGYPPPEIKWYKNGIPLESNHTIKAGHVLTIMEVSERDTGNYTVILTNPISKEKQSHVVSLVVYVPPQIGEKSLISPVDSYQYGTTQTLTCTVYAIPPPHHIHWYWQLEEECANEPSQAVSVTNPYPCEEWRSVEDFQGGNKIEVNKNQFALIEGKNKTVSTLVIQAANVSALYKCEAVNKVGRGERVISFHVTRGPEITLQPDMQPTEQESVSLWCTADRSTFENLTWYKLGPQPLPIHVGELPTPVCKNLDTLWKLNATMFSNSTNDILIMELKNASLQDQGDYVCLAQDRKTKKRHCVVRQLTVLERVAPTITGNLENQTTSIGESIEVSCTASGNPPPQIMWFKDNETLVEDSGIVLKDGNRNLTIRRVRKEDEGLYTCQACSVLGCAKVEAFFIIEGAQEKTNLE

Sequence of human VEGFR-1 extracellular domain (Fc fusion) (P17948 27-758): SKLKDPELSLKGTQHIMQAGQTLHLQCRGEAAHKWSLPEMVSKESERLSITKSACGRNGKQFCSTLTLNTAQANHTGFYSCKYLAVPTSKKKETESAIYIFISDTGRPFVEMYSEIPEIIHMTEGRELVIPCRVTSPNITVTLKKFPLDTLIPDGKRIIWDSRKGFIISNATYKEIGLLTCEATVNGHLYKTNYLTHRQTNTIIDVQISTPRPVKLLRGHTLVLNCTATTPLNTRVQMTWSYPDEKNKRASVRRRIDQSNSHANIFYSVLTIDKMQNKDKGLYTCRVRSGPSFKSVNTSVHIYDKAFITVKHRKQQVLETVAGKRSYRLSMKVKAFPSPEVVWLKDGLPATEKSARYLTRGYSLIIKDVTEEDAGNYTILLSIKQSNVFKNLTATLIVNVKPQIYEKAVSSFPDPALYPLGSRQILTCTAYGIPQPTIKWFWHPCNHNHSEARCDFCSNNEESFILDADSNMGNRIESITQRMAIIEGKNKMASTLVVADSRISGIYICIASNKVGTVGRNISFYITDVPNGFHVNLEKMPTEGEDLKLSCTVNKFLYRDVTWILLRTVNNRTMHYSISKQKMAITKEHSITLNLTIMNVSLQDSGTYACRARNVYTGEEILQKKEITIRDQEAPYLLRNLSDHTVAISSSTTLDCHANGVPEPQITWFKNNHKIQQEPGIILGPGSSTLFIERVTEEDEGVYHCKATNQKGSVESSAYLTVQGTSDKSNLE

In the case of COc1c(C)c(C(=O)c2ccc(N)c(C(=O)[O-])c2)n2ccccc12.[Na+] [SSR128129E], the “effect on FGF receptors” value [1] is given as “binds to and prevents the activation of all four FGF receptors” and the “interaction with ligand-binding domain of the FGF receptors” value [1] is given as “does not interact with the ligand-binding domain of the receptors”.

With “FGF-1: fibroblast growth factor, recombinant human ligand” the “phosphorylation of ERK1/2 upon growth factor stimulation” value [2] was “phosphorylation of ERK1/2 increases”.

Work on PSAIWF [PSAIWF] yielded an IC50 [3] of roughly 278 µM.

In the case of WVCSGG [phage WVCSGG], the “phage binding to human VEGFR-3” value [4] is reported as “both phages bound to mouse and human VEGFR-3” and the “phage binding to mouse VEGFR-3” value [5] is reported as “both phages bound to mouse and human VEGFR-3”.

PCAIWF [synthetic peptide PCAIWF]: binds [6]; binds [7]; binds [8].

B1: NRP-2: neuropilin, co-receptor for VEGF; rat NRP-2 (protein)
chain: QQDPPCGGRLNSKDAGYITSPGYPQDYPSHQNCEWVVYAPEPNQKIVLNFNPHFEIEKHDCKYDFIEIRDGDSESADLLGKHCGNIAPPTIISSGSVLYIKFTSDYARQGAGFSLRYEIFKTGSEDCSKNFTSPNGTIESPGFPEKYPHNLDCTFTILAKPRMEIILQFLTFDLEHDPLQVGEGDCKYDWLDIWDGIPHVGPLIGKYCGTKTPSKLRSSTGILSLTFHTDMAVAKDGFSARYYLVHQEPPENFQCNAPLGMESGRIANEQISASSTFSDGRWTPQQSRLHGDDNGWTPNVDSNKEYLQVDLRFLTMLTAIATQGAISRETQKGYYVKSYKLEVSTNGEDWMVYRHGKNHKVFQANNDATELVLNKLHTPLLTRFIRIRPQTWHLGIALRLELFGCRVTDAPCSNMLGMLSGLIADTQISASSTREYLWSPSAARLVSSRSGWFPRNPQAQPGEEWLQVDLGTPKTVKGVIIQGARGGDSITAMEARAFVRKFKVSYSLNGKDWEYIQDPRTQQPKLFEGNMHYDTPDIRRFEPVPAQYVRVYPERWSPAGIGMRLEVLGCDWTDSKPTVETLGPTVKSEETTTPYPMDEDATECGENCSFEDDKDLQLPSGFNCNFDFPEETCGWMYDRAKWLQSTWISSANPNDRTFPDDKNFLKLQSDGGREGQFGRLISPPVHLPRSPVCMEFQYQAMGGHGVALQVVREARQESKLLWVIREDQGSEWKHGRIILPSYDMEYQIVFEGVIGKGRSGEISIDDIRISTDVPLENCMEPISAFAVDIPEIHGGEGYEDEIDDDYEGDWNNSSSTSGAGSPSSGKEKSWLYTLDP
In the case of B1, the “NRP-2 binding to VEGFR-1” value [9] is reported as “strong interaction”.

WVCSGG [phage WVCSGG]: binds [10]; binds [11].

WVCSGG [synthetic peptide WVCSGG]: binds [6]; binds [7].

PCAIWF [phage PCAIWF]: binds [6]; binds [7]; binds [10]. PCAIWF [phage PCAIWF]: binds [11].

PSAIWF [synthetic peptide PSAIWF]: binds [12]; binds [8]; binds [13].
